Measured values: paper PMC3556274 (Bioconjugate chemistry, 2012)
Non-standard residues stand in square brackets, D forms with d. Residues, ends and D or L forms follow the SMILES beside them. *: point of attachment. DTPA = O=C(O)CN(CCN(CC(=O)O)CC(=O)O)CCN(CC(=O)O)CC(=O)*; Orn = NCCC[C@H](N)C(=O)O; 2Furoyl = O=C(c1ccco1)*

What was measured:
PAR2 [1] = target: T1, PAR2 (Homo sapiens, UniProt P55085); assay: xCELLigence Real Time Cell Analyzer; assay type: cell-based; conditions: 16HBE14o- cells
T1 sequence (P55085 26-397): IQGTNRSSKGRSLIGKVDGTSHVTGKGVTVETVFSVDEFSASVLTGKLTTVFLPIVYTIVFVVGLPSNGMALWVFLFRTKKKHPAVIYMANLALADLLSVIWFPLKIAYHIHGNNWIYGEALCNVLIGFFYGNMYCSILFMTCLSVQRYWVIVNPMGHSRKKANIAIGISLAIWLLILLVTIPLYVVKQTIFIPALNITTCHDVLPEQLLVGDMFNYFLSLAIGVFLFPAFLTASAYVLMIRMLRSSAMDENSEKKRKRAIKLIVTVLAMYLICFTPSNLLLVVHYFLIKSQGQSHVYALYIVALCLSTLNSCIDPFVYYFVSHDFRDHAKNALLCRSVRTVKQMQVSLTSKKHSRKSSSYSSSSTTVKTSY

[2] = system: control vector-transfected (kNRK) rat kidney cells; assay: Ca2+ signaling in control vector-transfected kNRK cells; assay type: cell-based
How it was run: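 Kirsten virus-transformed normal rat kidney cells (low PAR2 expression) transfected with control vector were run alongside PAR2-transfected kNRK cells. [Ca2+]i was imaged by digital microscopy as for the bronchial epithelial cells, scoring the percentage of cells responding within the 3 min run. Comparison was to matched control, n ≥ 4.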

PAR2 [3] = target: T1, PAR2; assay: MAPK signaling, immunoblot of pERK/tERK; assay type: cell-based; conditions: 16HBE14o- cells, 5 min exposure, concentration response 1-10 µM
How it was run: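 16HBE14o- cells exposed 5 min to test compound at 1–10 µM. ERK1/2 phosphorylation measured by immunoblot as pERK relative to total ERK. Values were compared with matching HBSS control.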

PAR2 [4] = target: T1, PAR2; assay: Ca2+ signaling by digital imaging microscopy in 16HBE14o- cells; assay type: cell-based; conditions: 5 µM
How it was run: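 Human bronchial epithelial 16HBE14o- cells (high PAR2 expression) imaged by digital microscopy for [Ca2+]i changes in individual cells over a 3 min run after agonist addition. Concentration response 0.5–25 µM. Read-out: time course of [Ca2+]i rise and percentage of cells in the field responding within 3 min. Each concentration had 3–9 experiments.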

PAR2 [5] = target: T1, PAR2; assay type: binding; conditions: 16HBE14o- cells, against 300 nM 2-f-LIGRLO-dtpa
How it was run: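 Live 16HBE14o- cells grown to confluence (37°C, 5% CO2) on BSA/collagen I/fibronectin-coated 96-well plates. Cells were blocked 75 min in 2% BSA in HEPES-buffered HBSS pH 7.4, then given 45 min at 25°C with 300 nM Eu-DTPA-labelled PAR2 agonist plus competitor at 1 nM–600 µM. Three EDTA/Tween/BSA washes followed, then DELFIA enhancement for 40–45 min. Eu TRF read at ex 340/em 615 nm with 400 µs delay. Apparent IC50 from n ≥ 3 per concentration in ≥2 independent plates.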

competition for PAR2 binding (in words) (PAR2 [5]) | Molecule | concentration that stimulated a maximum Cell Index (PAR2 [1]; RTCA) | agonist properties in the RTCA physiological response assay (PAR2 [1]; acute (10 min) and long-term (4 h) time points) | percentage of cells with Ca2+ signaling ([2]; 2.5 µM) | percentage of cells with Ca2+ signaling ([2]; 5 µM) | concentration inducing a significant increase in pERK/tERK compared with control (PAR2 [3]) | concentration of peak (maximum) pERK/tERK activation (PAR2 [3]) | time to initial increase in [Ca2+]i (PAR2 [4])
 | CC[C@H](C)[C@H](NC(=O)[C@H](CC(C)C)NC(=O)c1ccco1)C(=O)NCC(=O)N[C@@H](CCCNC(=N)N)C(=O)N[C@@H](CC(C)C)C(=O)N[C@@H](CCCNC(=O)CN(CCN(CCN(CC(=O)O)CC(=O)O)CC(=O)O)CC(=O)O)C(N)=O [2-f-LIGRLO-dtpa, 2-furoyl-LIGRLO-(diethylenetriaminepentaacetic acid)-NH2] (2Furoyl-LIGRL[Orn](DTPA)-NH2) | 2.5 µM | full agonist properties | 0.42% ± 0.42 | 2.98% ± 0.09 | 2.5 µM | 10 µM | ≤ 30 s
displayed limited binding | 3-indoleacetyl-LIGRL-NH2 [3-ia-LIGRL] |  |  |  |  |  |  | 
